Assay results taken from ChEMBL document CHEMBL4706643 (J Med Chem, 2021).
Calls of active or inactive are those of the source. The rule behind the calls is not given here.

Tests used:
[1] = AUC (0 to infinity) in C57BL/6 mouse at 5 mg/kg, iv; assay type: ADME, organism-based; design: time infinity, route intravenous, dose 5 mg/kg; conditions: in vivo
In short: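 Male C57BL/6 mice, n = 3, dosed IV at 5 mg/kg, IP at 10 mg/kg or by oral gavage (PO) at 10 mg/kg. All doses formulated in DMSO:cremophor:0.9% NaCl = 5:5:90. AUC from time zero to infinity (h*ng/mL) was derived from plasma drug levels and is reported as the mean of the males.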

Hepatitis B virus = assay: Antiviral activity against HBV infected in human HepG2-NTCP cells assessed as reduction in HBV viral transcription at 10 uM treated 3 days post infection by northern blot analysis; assay type: functional, organism-based; conditions: time 3.0 day
In short: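 Infected HepG2-NTCP cells given compound either with the HBV inoculum or at dpi 3–5; RNA extracted with TRIzol, run on 1.0% agarose–formaldehyde/MOPS gel. Northern blot as for Southern, probed with DIG-labelled full-length HBV genome plus DIG-labelled GAPDH probe.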

SMILES: CC[C@@H]1NC(=O)[C@H]([C@@H]2O[C@@H](Sc3cccc(OCc4ccccc4)c3)C[C@H]2C)N(C)C(=O)[C@H](C(C)C)N(C)C(=O)[C@H](CC(C)C)N(C)C(=O)[C@H](CC(C)C)N(C)C(=O)[C@@H](C)NC(=O)[C@H](C)NC(=O)[C@H](CC(C)C)N(C)C(=O)[C@H](C(C)C)NC(=O)[C@H](CC(C)C)N(C)C(=O)CN(C)C1=O
- AUC(0-inf) [1]: 39700 ng·h/mL
- Activity (Hepatitis B virus): inactive
